Assay results: the RNAGym collection of RNA variant scans (doi:10.1126/science.aae0568)
This sample holds only a part of the variants without activity.

B1: tRNA (parent)
chain: GUUCCGUUGGCGUAAUGGUAACGCGUCUCCCUCCUAAGGAGAAGACUGCGGGUUCGAGUCCCGUACGGAACG

Variants of: B1
Test: yeast fitness relative to wild type (ratio to wild type); higher = fitter; tRNA-Arg(CCU), competitive growth, 37 C, YPD
Method in brief: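 Amplicons of the tRNA-Arg(CCU) gene were sequenced, 100-nucleotide paired-end, from the start population and from each end population of a pooled yeast competition. The competition, in six parallel replicates, lasted 24 hours in YPD at 37°C. Fitness relative to wild type was calculated from changes in genotype frequencies. Genotypes had to have ≥ 100 starting reads, and estimates < 0.5 were set to 0.5.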

Row | Variant | yeast fitness
1 | GUUCGGUUGGCGUAAUGGUAACGCGUCUCCCUCCUAAGGAGAAGACUGCGCGUUCGAGUCCCGUACGGAACG [C5G G51C] | 0.761
2 | GUUCGGUUGGCGUAAUGGUAACGCGUCUCCCUCCUAAGGAGAAGACUGCGCGUUCGUGUUCCGUACGGAACG [C5G G51C A57U C60U] | ≤ 0.5
3 | GUUCGGUUGGCGUAAUGGUAACGCGUCUCCCUCCUAAGGAGAAGACUGCGCGUUCGAGUCCCGUCCGGAACG [C5G G51C A65C] | ≤ 0.5
4 | GUUCGGUUGGCGUAAUGGUAACGCGUCUCCCUCCUAAGGAGAAGACUGCGCGUUCGAGUCGCGUAUGGAACG [C5G G51C C61G C66U] | ≤ 0.5
5 | GUUCGGUUGGCGUAAUGGUAACGCGUCUCCCUCCUAAGGAGAAGACUGCGGCUUCGAGUCCCGUAUGGAACG [C5G G52C C66U] | ≤ 0.5
6 | GUUCGGUUGGCGUAAUGGUAACGCGUCUCCCUCCUAAGGAGAAGACUGCGGGUUCAAGUCCCGUACGGAACG [C5G G56A] | 0.975
7 | GUUCGGUUGGCGUAAUGGUAACGCGUCUCCCUCCUAAGGAGAAGACUGCGGGUUCGAAUCCCGUACGGAACG [C5G G58A] | 0.957
8 | GUUCGGUUGGCGUAAUGGUAACGCGUCUCCCUCCUAAGGAGAAGACUGCGGGUUCGAGUCCCAUACGGAACG [C5G G63A] | 0.843
9 | GUUCGGUUGGCGUAAUGGUAACGCGUCUCCCUCCUAAGGAGAAGACUGCGGGUUCGAGUCCCAUACGGCACG [C5G G63A A69C] | 0.614
10 | GUUCGGUUGGCGUAAUGGUAACGCGUCUCCCUCCUAAGGAGAAGACUGCGGGUUCGAGUCCCCUACGGAACG [C5G G63C] | 0.626
11 | GUUCGGUUGGCGUAAUGGUAACGCGUCUCCCUCCUAAGGAGAAGACUGCGGGUUCGAGUCCCGUACGCGACG [C5G G68C A69G] | 0.54
12 | GUUCGGUUGGCGUAAUGGUAACGCGUCUCCCUCCUAAGGAGAAGACUGCGGGUUCGAGUCCCGUACGUAACG [C5G G68U] | 0.678
13 | GUUCGGAUGGCGUUAUGGUAACGCGUCUCCCUCCUAAGGAGAAGACUGCGGGUUCGAGUCCCGUACGGAACG [C5G U7A A14U] | 0.624
14 | GUUCGGAUGGCGUAAUGGUCACGCGUCUCCCUCCUAAGGAGAAGAUUGCGGGUUCGAGUCCCGUACGGAACG [C5G U7A A20C C46U] | ≤ 0.5
15 | GUUCGGAUGGCGUAAUGGUCACGCGUCUCCCUCCUAAGGAGAAGACUGCGGGUUCGAGUCCCGUACGCAACG [C5G U7A A20C G68C] | ≤ 0.5
16 | GUUCGGAUGGCGUAAUGGUGACGCGUCUCCCUCCUAAGGAGAAGACGGCCCGUUCGAGUCCCGUACGGAACG [C5G U7A A20G U47G G50C G51C] | ≤ 0.5
17 | GUUCGGAUGGCGUAAUGGUAACGCGUCUCCCUCCUAAGGAGCAGACUGCGGGUUCGAGUCCCGUACGGAACG [C5G U7A A42C] | ≤ 0.5
18 | GUUCGGAUGGUGUAAUGGUAACGCGUCUCCAUCCUAAGGAGAAGCCUGCGGGUUCGAGUCCCGUACGGAACG [C5G U7A C11U C31A A45C] | ≤ 0.5
19 | GUUCGGCUGGCGUAAUGGUUACGCGUCUCCCUCCUAAGGAGAGGACUGCGGGUUCGAGUCCCGUACGGAACG [C5G U7C A20U A43G] | ≤ 0.5

Row | Variant | yeast fitness
20 | GUUCGGCUGGGGUAAUGGUAACGCGUCUCCCUCCUAAGGGGAAGACUGCGGGUUCGUGUCCCGUACGGAACG [C5G U7C C11G A40G A57U] | 0.542
21 | GUUCGGCUGGGGUAAUGGUAACGCGUCUCCCUCCUAAGGGGAAGACUGCGGGUUCGUGUCCCGUACGGAUCG [C5G U7C C11G A40G A57U A70U] | ≤ 0.5
22 | GUUCGGCUGGCGUAAUGGUAACGCGUCUCCCUCAUAAGGAGAAGACUGCGGGUUCGAGUCCCGUACGGAACG [C5G U7C C34A] | ≤ 0.5
23 | GUUCGGCUGGCGUAAUGGUAACGCGUCUCCCUCCUAAGGAGAAGACUGCGGAUUCGAGUCCCGUACGGAACG [C5G U7C G52A] | ≤ 0.5
24 | GUUCGGCUGGCGUAAUGGUAACGCGUCUCCCUCCUAAGGAGAAGACUGCGGGUUCAUGUCCGGUACGGAACG [C5G U7C G56A A57U C62G] | ≤ 0.5
25 | GUUCGGCUGGCGUAAUGGUAACGCGUCUCCCUCCUAAGGAGAAGACUGCGGGUACGAGUCUCGUACGGAACG [C5G U7C U54A C61U] | 0.557
26 | GUUCGGGUGGCGUCAUGGAAACGCGUCUCCCUCCUAAGGAGAAGACUGCGGGUUCGACUCCCGUACGGAACG [C5G U7G A14C U19A G58C] | 0.584
27 | GUUCGGGUGGCGUAAUGGUGACGCGUCUCCCUCCUAAGGAGAAGACUGCGGGUUCGAGUCCCGUACGGAACG [C5G U7G A20G] | ≤ 0.5
28 | GUUCGGGUGGCGUAAUGGUAACGCGUCUCCCUCCUAAGGAGAAGACUGCGGGUUCGGGUCCCGUACGGAACG [C5G U7G A57G] | ≤ 0.5
29 | GUUCGGGUGGCGUAAUGGUAACGCGUCUCCCUACUAAGGAGAAGACUGCGGGUUCGAGUCCCGUACGGAACG [C5G U7G C33A] | 0.519
30 | GUUCGGGUGGCGUAAUGGUAACGCGUCUCCCUACUAAGGAGAAGACUGCGGGUUCGAGUCCCGUCCGGAACG [C5G U7G C33A A65C] | ≤ 0.5
31 | GUUCGGGUGGCGUAAUGGUAACGCGUCUCCCUACUAAGGAGAAGACUGCGGGUUCGAGUCCCGUACGGAUCG [C5G U7G C33A A70U] | 0.57
32 | GUUCGGGUGGCGUAAUGGUAACGCGUCUCCCUGCUAAGGAGAAGACUGCGGGUUCGAGUCCCGUACGGAUCG [C5G U7G C33G A70U] | ≤ 0.5
33 | GUUCGGGUGGCGUAAUGGUAACGCGUCUCCCCCCUAAGGAGAAGACUGCGGGUUCGAGUCCCGUACGGAACG [C5G U7G U32C] | 0.604
34 | GUUCGGUAGGCGUAAUGGUCACGCGUCUCCCUCCUAAGGAGACGAAUGCGGGUUCGAGUCCCGUACGGAACG [C5G U8A A20C A43C C46A] | ≤ 0.5
35 | GUUCGGUAGGCGUAAUGGUAACGCGUCUCCCUCCUAAGGACAAGACAGCGGGUUCGAGUCCCGUACGGAACG [C5G U8A G41C U47A] | 0.605
36 | GUUCGGUCGGCGUAGUGGUAACGCGUCUACCUCCUAAGAAGAAGACUGCGGGUUCGAGUCCCGUACGGAACG [C5G U8C A15G C29A G39A] | ≤ 0.5
37 | GUUCGGUCGGCGUAGUGCUAACGCGUCUCCCUCCUAAGGAGAAGACUGCGGGUUCGAGUCCUGUACGGAACG [C5G U8C A15G G18C C62U] | ≤ 0.5
38 | GUUCGGUCGGCGUAAUGGUGACGCGUCUCCCUCCUAAGGAGAUGACUGCGAGUUCGAGUCCCGUCCGGAACG [C5G U8C A20G A43U G51A A65C] | ≤ 0.5
